Test results published in ChEMBL document CHEMBL1649475, “In vivo pharmacodynamic profile of tigecycline against phenotypically diverse Escherichia coli and Klebsiella pneumoniae isolates” (Antimicrob Agents Chemother, 2009).

Legend:
[1] = Ratio of fAUC to MIC in Klebsiella pneumoniae isolate 135-infected ICR mouse at 50% maximal effective concentration; type: functional
Method in brief: (§1)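 EI50, EI80 and the static exposure were read from fitted curves. Free AUC came from earlier mouse PK using concentration-dependent protein binding set at Cmax. MICs were run in triplicate by CLSI broth microdilution in Mueller-Hinton broth prepared <12 h before testing, or by Etest.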

[2] = Ratio of fAUC to MIC in extended-spectrum beta-lactamase producing Klebsiella pneumoniae isolate 255-infected ICR mouse at 50% maximal effective concentration; type: functional
Method in brief: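 Female CD-1/ICR mice (~25 g) were made neutropenic with cyclophosphamide IP (150 mg/kg day −4, 100 mg/kg day −1). Each thigh received 0.1 ml IM of 10^7 CFU/ml inoculum. Tigecycline in saline was given SC 2 h later, single or multiple doses, 6.25–300 mg/kg/day. Three mice per group.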

[3] = Ratio of fAUC to MIC in extended-spectrum beta-lactamase producing Klebsiella pneumoniae isolate 266-infected ICR mouse at 50% maximal effective concentration; type: functional; method in brief: as §1
[4] = Ratio of fAUC to MIC in extended-spectrum beta-lactamase producing Klebsiella pneumoniae isolate 320-infected ICR mouse at 50% maximal effective concentration; type: functional; method in brief: as §1
[5] = Ratio of fAUC to MIC in carbapenemase producing Klebsiella pneumoniae isolate 321-infected ICR mouse at 50% maximal effective concentration; type: functional; method in brief: as §1
[6] = Ratio of fAUC to MIC in Escherichia coli isolate 54-infected ICR mouse at bacteriostatic concentration; type: functional; method in brief: as §1
[7] = Ratio of fAUC to MIC in Escherichia coli isolate 120-infected ICR mouse at bacteriostatic concentration; type: functional; method in brief: as §1
[8] = Ratio of fAUC to MIC in extended-spectrum beta-lactamase producing Escherichia coli isolate 315-infected ICR mouse at bacteriostatic concentration; type: functional; method in brief: as §1
[9] = Ratio of fAUC to MIC in extended-spectrum beta-lactamase producing Escherichia coli isolate 321-infected ICR mouse at bacteriostatic concentration; type: functional; method in brief: as §1
[10] = Ratio of fAUC to MIC in extended-spectrum beta-lactamase producing Escherichia coli isolate 322-infected ICR mouse at bacteriostatic concentration; type: functional; method in brief: as §1
[11] = Ratio of fAUC to MIC in Klebsiella pneumoniae isolate 134-infected ICR mouse at bacteriostatic concentration; type: functional; method in brief: as §1
[12] = Ratio of fAUC to MIC in Klebsiella pneumoniae isolate 135 at bacteriostatic concentration; type: functional; method in brief: as §1
[13] = Ratio of fAUC to MIC in extended-spectrum beta-lactamase producing Klebsiella pneumoniae isolate 255-infected ICR mouse at bacteriostatic concentration; type: functional; method in brief: as §1
[14] = Ratio of fAUC to MIC in extended-spectrum beta-lactamase producing Klebsiella pneumoniae isolate 266 at bacteriostatic concentration; type: functional; method in brief: as §1
[15] = Ratio of fAUC to MIC in extended-spectrum beta-lactamase producing Klebsiella pneumoniae isolate 320-infected ICR mouse at bacteriostatic concentration; type: functional; method in brief: as §1
[16] = Ratio of fAUC to MIC in carbapenemase producing Klebsiella pneumoniae isolate 321-infected ICR mouse at bacteriostatic concentration; type: functional; method in brief: as §1
Escherichia coli [17] = assay: Antibacterial activity against Escherichia coli isolate 54 infected in ICR mouse assessed as change in bacterial load at 6.25 to 50 mg/kg, sc; type: functional; details: dose mg/kg 6.25-50; route subcutaneous
Method in brief: (§2)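 Female CD-1/ICR mice (~25 g) were made neutropenic with intraperitoneal cyclophosphamide, 150 mg/kg 4 days and 100 mg/kg 1 day before inoculation. Isolates were grown on blood agar at 35°C for 18–24 h, and 0.1 ml of 10^7 CFU/ml was injected intramuscularly per thigh. At 2 h, tigecycline in saline was given sc as single or multiple doses of 3.125–50 mg/kg. Thighs were homogenized at 24 h and plated. Read-out was mean change in log10 CFU/ml versus 0-h controls, three mice per group.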

Escherichia coli [18] = assay: Antibacterial activity against Escherichia coli isolate 120 infected in ICR mouse assessed as change in bacterial load at 6.25 to 50 mg/kg, sc; type: functional; details: dose mg/kg 6.25-50; route subcutaneous; method in brief: as §2
Escherichia coli [19] = assay: Antibacterial activity against extended-spectrum beta-lactamase producing Escherichia coli isolate 315 infected in ICR mouse assessed as change in bacterial load at 6.25 to 50 mg/kg, sc; type: functional; details: dose mg/kg 6.25-50; route subcutaneous; method in brief: as §2
Escherichia coli [20] = assay: Antibacterial activity against extended-spectrum beta-lactamase producing Escherichia coli isolate 321 infected in ICR mouse assessed as change in bacterial load at 6.25 to 50 mg/kg, sc; type: functional; details: dose mg/kg 6.25-50; route subcutaneous; method in brief: as §2
Escherichia coli [21] = assay: Antibacterial activity against extended-spectrum beta-lactamase producing Escherichia coli isolate 322 infected in ICR mouse assessed as change in bacterial load at 6.25 to 50 mg/kg, sc; type: functional; details: dose mg/kg 6.25-50; route subcutaneous; method in brief: as §2
Klebsiella pneumoniae [22] = assay: Antibacterial activity against Klebsiella pneumoniae isolate 134 infected in ICR mouse assessed as change in bacterial load at 6.25 to 50 mg/kg, sc; type: functional; details: dose mg/kg 6.25-50; route subcutaneous; method in brief: as §2
Klebsiella pneumoniae [23] = assay: Antibacterial activity against Klebsiella pneumoniae isolate 135 infected in ICR mouse assessed as change in bacterial load at 6.25 to 50 mg/kg, sc; type: functional; details: dose mg/kg 6.25-50; route subcutaneous; method in brief: as §2
Klebsiella pneumoniae [24] = assay: Antibacterial activity against extended-spectrum beta-lactamase producing Klebsiella pneumoniae isolate 255 infected in ICR mouse assessed as change in bacterial load at 6.25 to 50 mg/kg, sc; type: functional; details: dose mg/kg 6.25-50; route subcutaneous; method in brief: as §2
Klebsiella pneumoniae [25] = assay: Antibacterial activity against extended-spectrum beta-lactamase producing Klebsiella pneumoniae isolate 266 infected in ICR mouse assessed as change in bacterial load at 6.25 to 50 mg/kg, sc; type: functional; details: dose mg/kg 6.25-50; route subcutaneous; method in brief: as §2
Klebsiella pneumoniae [26] = assay: Antibacterial activity against extended-spectrum beta-lactamase producing Klebsiella pneumoniae isolate 320 infected in ICR mouse assessed as change in bacterial load at 6.25 to 50 mg/kg, sc; type: functional; details: dose mg/kg 6.25-50; route subcutaneous; method in brief: as §2
Klebsiella pneumoniae [27] = assay: Antibacterial activity against carbapenemase producing Klebsiella pneumoniae isolate 321 infected in ICR mouse assessed as change in bacterial load at 6.25 to 50 mg/kg, sc; type: functional; details: dose mg/kg 6.25-50; route subcutaneous; method in brief: as §2
Mus musculus = assay: AUC in ICR mouse at 6.25 mg/kg, sc; details: in vivo
[28] = Cmax in ICR mouse at 6.25 mg/kg, sc; details: in vivo

`CN(C)c1cc(NC(=O)CNC(C)(C)C)c(O)c2c1C[C@H]1C[C@H]3[C@H](N(C)C)C(O)=C(C(N)=O)C(=O)[C@@]3(O)C(O)=C1C2=O` [TIGECYCLINE] showed a fAUC/MIC [1] of 3.62, a fAUC/MIC [2] of 2.64 and a fAUC/MIC [3] of 5.37. The fAUC/MIC [4] was 2.01, the fAUC/MIC [5] was 4.53 and the fAUC/MIC [6] was 5.96. It also gave a fAUC/MIC [7] of 4.76, a fAUC/MIC [8] of 3.88 and a fAUC/MIC [9] of 6.83. The fAUC/MIC [10] was 7.5, the fAUC/MIC [11] was 6.53 and the fAUC/MIC [12] was 5.4. The fAUC/MIC [13] was 2.02, the fAUC/MIC [14] was 5.13 and the fAUC/MIC [15] was 3.09. It also gave a fAUC/MIC [16] of 5.47, a log10CFU/ml (Escherichia coli [17]) of -2.05 and a log10CFU/ml (Escherichia coli [18]) of -2.3. It also gave a log10CFU/ml (Escherichia coli [19]) of -2, a log10CFU/ml (Escherichia coli [20]) of -2.54 and a log10CFU/ml (Escherichia coli [21]) of -2.4. It also gave a log10CFU/ml (Klebsiella pneumoniae [22]) of -1.42, a log10CFU/ml (Klebsiella pneumoniae [23]) of -1.51 and a log10CFU/ml (Klebsiella pneumoniae [24]) of -3.15. The log10CFU/ml (Klebsiella pneumoniae [25]) was -1.34, the log10CFU/ml (Klebsiella pneumoniae [26]) was -1.12 and the log10CFU/ml (Klebsiella pneumoniae [27]) was -1.46. The AUC (Mus musculus) was 4800 ng·h/mL and the Cmax [28] was 1700 ng/mL.
